Results as given in PMC5987874 (The Journal of General Physiology, 2018).
Residue numbers refer to the chain shown, from its start. Like-named read-outs stand apart in the source and are kept apart here.

What was measured:
[1] = target: T1, human Hv1 E153A (E^2.53A) (Homo sapiens, UniProt Q96D96, E153A); test: Whole-cell voltage clamp, Zn^2+ modulation of GAQ gating; type: cell-based
T1 sequence (Q96D96 1-273 E153A): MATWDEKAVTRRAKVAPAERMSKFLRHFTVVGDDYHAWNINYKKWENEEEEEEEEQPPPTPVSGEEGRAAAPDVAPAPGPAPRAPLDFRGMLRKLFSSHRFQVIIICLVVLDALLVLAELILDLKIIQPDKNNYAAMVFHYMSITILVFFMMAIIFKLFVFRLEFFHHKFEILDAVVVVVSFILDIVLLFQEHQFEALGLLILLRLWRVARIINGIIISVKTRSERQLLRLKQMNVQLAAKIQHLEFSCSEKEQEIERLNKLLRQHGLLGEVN
How it was run: (§1)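 Whole-cell patch clamp at ~21°C. Pipette and bath (mM): ~80 TMA-MeSO3, 100 Bis-Tris, 8 HCl, pH 6.5, 310–320 mOsm. ZnCl2 was diluted into bath solution and applied by gravity superfusion, at least 2 min per change. Test step voltage was set per construct from its V0.5. G_STEP = end-of-step current/(V−V_REV). Effect = 1 − G_Zn/G_control, fitted to the Hill equation. IC50 and nH are means ± SEM from separate cells. ΔpIC50 was tested by unpaired t test, P<0.05.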

[2] = target: T2, human Hv1 H140A-H193A (Homo sapiens, UniProt Q96D96, H140A/H193A); test: as above; type: cell-based
T2 sequence (Q96D96 1-273 H140A/H193A): T1 sequence (Q96D96 1-273 E153A) with H140A, A153E, H193A
How it was run: as §1

[3] = target: T2, human Hv1 H140A-H193A; conditions: double mutant; ref Ramsey et al., 2006; cited from earlier work
[4] = target: T3, human Hv1 E119A (E^1.58A) (Homo sapiens, UniProt Q96D96, E119A); test: Whole-cell voltage clamp, Zn^2+ modulation of GAQ gating; type: cell-based
T3 sequence (Q96D96 1-273 E119A): T1 sequence (Q96D96 1-273 E153A) with E119A, A153E
How it was run: as §1

SMILES: [Cl-].[Cl-].[Zn+2] [Zn^2+, ZnCl2]
- Mean ΔpIC50 = (pIC50_1 - pIC50_2) ([1]; E153A vs WT): −1.29
- Hill value ([1]; VSTEP 40 mV): 0.87
- pIC50 ([1]; VSTEP 40 mV, calculated as log (IC50)): −3.77
- IC50 ([1]; read-out: Mean IC50 @ VSTEP, VSTEP 40 mV, pH 6.5, mean of fits in separate cells): 241 µM
- nH, fit of the mean data to a Hill function ([2]; Fig. 2C): 1.5
- Mean ΔpIC50 = (pIC50_1 - pIC50_2) ([2]; H140A-H193A vs H140A): −1.65
- Mean ΔpIC50 = (pIC50_1 - pIC50_2) ([2]; H140A-H193A vs H193A): −1.30
- Mean ΔpIC50 = (pIC50_1 - pIC50_2) ([2]; H140A-H193A vs WT): −2.68
- Hill value ([2]; VSTEP 100 mV): 1.57
- IC50 ([2]; VSTEP 100 mV): 1700 ± 300 µM
- pIC50 ([2]; VSTEP 100 mV, calculated as log (IC50)): −2.76
- IC50 ([2]; read-out: IC50, fit of the mean data to a Hill function, Fig. 2C): 1740 µM
- Zn^2+ sensitivity [3]: essentially insensitive to submillimolar
- Mean ΔpIC50 = (pIC50_1 - pIC50_2) ([4]; E119A vs WT): −0.28
- nH, fit of the mean data to a Hill function ([4]; Fig. 3C): 0.8
- Hill value ([4]; VSTEP 120 mV): 0.80
- pIC50 ([4]; VSTEP 120 mV, calculated as log (IC50)): 5.16
- IC50 ([4]; read-out: IC50, fit of the mean data to a Hill function, Fig. 3C): 6.7 µM
